ChEMBL document CHEMBL1154436, “Synthesis, pharmacological activity and hydrolytic behavior of ethylenediamine and benzathine conjugates of ibuprofen” (Eur J Med Chem, 2008)

Tests used:
[1] = Chemical stability assessed as hydrolysis in phosphate buffer at pH 7.4; assay type: physicochemical
Method in brief: (§1)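 Hydrolysis in HCl (pH 1.2) or phosphate (pH 7.4) buffer, 0.05 M total buffer, ionic strength held at 0.5 M with KCl, 37 °C. Released parent drug measured by UV in a chloroform extract. At pH 7.4, sampled at 0.5–10 h. pH 1.2 assay run 2 h. First-order k = 2.303/t·log(a/(a−x)), t in minutes; half-life derived. Mean of three sets.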

[2] = Chemical stability assessed as hydrolysis in hydrochloric acid buffer at pH 1.2; assay type: physicochemical; method in brief: as §1
Rattus norvegicus [3] = assay: Antiinflammatory activity in Wistar rat assessed as inhibition of carrageenan-induced paw edema at 21.15 mg/kg, po administered 30 mins before carrageenan challenge measured 3 hrs after post drug dose; assay type: functional
Method in brief: (§2)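 Wistar rats (150–200 g), four groups of six. Drug given orally, 0.75–1.0 ml of a suspension in 0.5% w/v sodium CMC (stocks 4, 4.23, 5.99 mg/ml), dose molecularly equivalent to ibuprofen 20 mg/kg. Control group received no drug. Carrageenan 1%, 0.1 ml, injected subplantar into the left hind paw 30 min after dosing. Paw volume measured before and after treatment. Inhibition % = [(Vt−V0)control − (Vt−V0)treated]/(Vt−V0)control × 100. One-way ANOVA versus control.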

Rattus norvegicus [4] = assay: Antiinflammatory activity in Wistar rat assessed as inhibition of carrageenan-induced paw edema at 21.15 mg/kg, po administered 30 mins before carrageenan challenge measured 24 hrs after post drug dose; assay type: functional; method in brief: as §2
Mus musculus [5] = assay: Analgesic activity in Swiss albino mouse assessed as protection against acetic acid-induced writhing at 21.15 mg/kg, po administered 3 hrs mins before acetic acid challenge relative to control; assay type: functional
Method in brief: (§3)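 Mice, four groups of six: vehicle control 5 ml/kg, or test drug as a homogeneous suspension in 0.5% w/v aqueous sodium CMC (stocks 1, 1.05, 1.49 mg/ml), 0.5–0.6 ml orally, doses molecularly equivalent to ibuprofen 20 mg/kg. Acetic acid given i.p. at 1 ml/100 g body weight. Writhings counted over 10 min. Protection % = 100 − (test/control writhings × 100). Mean ± S.E.M.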

Rattus norvegicus [6] = assay: Gastrointestinal toxicity in Wistar rat assessed ulcer index at 100 mg/kg, po after 17 hrs; assay type: organism-based; set-up: dose 100 mg/kg, route oral; details: in vivo
Method in brief: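 Adult Wistar rats (150–200 g), four groups of six, fasted 8 h before dosing. Vehicle control, ibuprofen 100 mg/kg, or conjugate at a dose molecularly equivalent to ibuprofen 100 mg/kg. Killed 17 h after dosing, with food and water ad libitum. Gastric mucosa examined with a 4× binocular magnifier. Lesions classed as large (>2 mm), small (1–2 mm) or punctiform (<1 mm) and scored. Index = treated mean score minus control mean score.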

Rattus norvegicus [7] = assay: Antiinflammatory activity in Wistar rat assessed as inhibition of carrageenan-induced paw edema at 29.98 mg/kg, po administered 30 mins before carrageenan challenge measured 3 hrs after post drug dose; assay type: functional; method in brief: as §2
Rattus norvegicus [8] = assay: Antiinflammatory activity in Wistar rat assessed as inhibition of carrageenan-induced paw edema at 29.98 mg/kg, po administered 30 mins before carrageenan challenge measured 24 hrs after post drug dose; assay type: functional; method in brief: as §2
Mus musculus [9] = assay: Analgesic activity in Swiss albino mouse assessed as protection against acetic acid-induced writhing at 29.98 mg/kg, po administered 3 hrs mins before acetic acid challenge relative to control; assay type: functional; method in brief: as §3
Rattus norvegicus [10] = assay: Antiinflammatory activity in Wistar rat assessed as inhibition of carrageenan-induced paw edema at 20 mg/kg, po administered 30 mins before carrageenan challenge measured 3 hrs after post drug dose; assay type: functional; method in brief: as §2
Rattus norvegicus [11] = assay: Antiinflammatory activity in Wistar rat assessed as inhibition of carrageenan-induced paw edema at 20 mg/kg, po administered 30 mins before carrageenan challenge measured 24 hrs after post drug dose; assay type: functional; method in brief: as §2
Mus musculus [12] = assay: Analgesic activity in Swiss albino mouse assessed as protection against acetic acid-induced writhing at 20 mg/kg, po administered 3 hrs mins before acetic acid challenge relative to control; assay type: functional; method in brief: as §3

half-life [1] | Stability [2] | Compound | inhibition in vivo at 21.15 mg/kg (Rattus norvegicus [3]) | inhibition in vivo at 21.15 mg/kg (Rattus norvegicus [4]) | Activity (Mus musculus [5]) | UI (Rattus norvegicus [6]) | inhibition in vivo at 29.98 mg/kg (Rattus norvegicus [7]) | inhibition in vivo at 29.98 mg/kg (Rattus norvegicus [8]) | Activity (Mus musculus [9]) | inhibition in vivo at 20 mg/kg (Rattus norvegicus [10]) | inhibition in vivo at 20 mg/kg (Rattus norvegicus [11]) | Activity (Mus musculus [12])
1.16 h | Stable | CC(C)Cc1ccc(C(C)C(=O)NCCNC(=O)C(C)c2ccc(CC(C)C)cc2)cc1 (mixture of isomers) | 48% | 38% | 29.63% | 4.63 | – | – | – | – | – | –
1.38 h | Stable | CC(C)Cc1ccc(C(C)C(=O)N(CCN(Cc2ccccc2)C(=O)C(C)c2ccc(CC(C)C)cc2)Cc2ccccc2)cc1 (mixture of isomers) | – | – | – | – | 53.5% | 32.4% | 35.84% | – | – | –
– | – | CC(C)Cc1ccc(C(C)C(=O)O)cc1 (stereo not given) [IBUPROFEN] | – | – | – | 13.51 | – | – | – | 52.1% | 35.6% | 23.42%
